# Measured values reported in ChEMBL document CHEMBL2069274, “Novel 3-nitro-1H-1,2,4-triazole-based amides and sulfonamides as potential antitrypanosomal agents” (J Med Chem, 2012).
# Activity calls are given as the source filed them. No cut-off for these calls is given here.
# Tests used:
# [1] = system: Trypanosoma brucei brucei; experiment: Antitrypanosomal activity against bloodstream form of Trypanosoma brucei brucei Lister 427 clone 221a overexpressing tet-inducible NTR in presence of tetracycline after 3 days; settings: 72 h
# Trypanosoma cruzi [2] = experiment: Antitrypanosomal activity against Trypanosoma cruzi Tulahuen C4 amastigotes; format: functional, organism-based
# Outline: (§1)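 96-well format screens: bloodstream-form T. b. rhodesiense trypomastigotes, T. cruzi amastigotes within infected L6 rat skeletal myoblasts, axenically grown L. donovani amastigotes, and uninfected L6 cells for cytotoxicity. IC50 (μM) obtained by linear regression from sigmoidal dose–inhibition curves.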
# [3] = system: Trypanosoma brucei rhodesiense; experiment: Antitrypanosomal activity against Trypanosoma brucei rhodesiense STIB 900 trypomastigotes; format: functional, organism-based
# Outline: as §1
# Leishmania donovani = experiment: Antileishmanial activity against Leishmania donovani MHOM-ET67/L82 amastigotes; format: functional, organism-based
# Outline: as §1
# [4] = system: Trypanosoma brucei brucei; experiment: Selectivity ratio of IC50 for Trypanosoma brucei brucei Lister 427 clone 221a overexpressing tet-inducible NTR in absence of tetracycline to IC50 for Trypanosoma brucei brucei overexpressing tet-inducible NTR in presence of tetracyclin
# [5] = system: Trypanosoma brucei brucei; experiment: Antitrypanosomal activity against bloodstream form of Trypanosoma brucei brucei Lister 427 clone 221a overexpressing tet-inducible NTR in absence of tetracycline after 3 days; settings: 72 h
# [6] = Selectivity index, ratio of IC50 for rat L6 cells to IC50 for Trypanosoma brucei rhodesiense STIB900 trypomastigotes
# [7] = system: Trypanosoma brucei brucei; experiment: Antitrypanosomal activity against bloodstream form of Trypanosoma brucei brucei Lister 427 clone 221a; format: functional, organism-based
# Outline: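 Bloodstream-form parasites seeded at 1 × 10^3 per ml in growth medium with a range of compound concentrations; where required, TbNTR expression induced with tetracycline (1 μg/mL). Incubation 3 days at 37 °C, then Alamar blue added for a further 16 h. Cell density read and IC50 determined.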
# Trypanosoma cruzi [8] = experiment: Ratio of benznidazole IC50 to compound IC50 for Trypanosoma cruzi Tulahuen C4 amastigotes; format: functional
# [9] = Selectivity index, ratio of IC50 for rat L6 cells to IC50 for Trypanosoma cruzi Tulahuen C4 amastigotes
# L6 = experiment: Cytotoxicity against rat L6 cells; format: cell-based
# Outline: as §1
# [10] = system: Trypanosoma brucei brucei; experiment: Activity of Trypanosoma brucei brucei recombinant Type I nitroreductase assessed as oxidised NADH level by spectrophotometric analysis
# Outline: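 His-tagged recombinant TbNTR, purified, assayed spectrophotometrically at 340 nm with nitrotriazole substrate (100 μM) and NADH (100 μM); activity expressed as nmol NADH oxidized min−1 mg−1 enzyme.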
Structure (SMILES),IC50 [1],IC50 (Trypanosoma cruzi [2]),IC50 [3],IC50 (Leishmania donovani),Ratio IC50 [4],IC50 [5],selectivity ratio [6],IC50 [7],Ratio IC50 (Trypanosoma cruzi [8]),selectivity ratio [9],IC50 (L6),Activity [10]
O=C(NCCCn1cnc([N+](=O)[O-])n1)c1ccc(-c2ccccc2)cc1,0.05 µM,0.043 µM,0.587 µM,8.37 µM,6,0.28 µM,199,0.3 µM,36.3,2780,117 µM,–
COc1cc([C@@H]2c3cc4c(cc3[C@H](O)[C@H]3COC(=O)[C@H]23)OCO4)cc(OC)c1OC [PODOFILOX],–,–,–,–,–,–,–,–,–,–,0.022 µM,–
O=C(NCCCn1cnc([N+](=O)[O-])n1)c1cc(C(F)(F)F)cc(C(F)(F)F)c1,–,0.642 µM,16.4 µM,12.3 µM,–,–,11.4,> 10 µM,2.4,291,187 µM,–
O=C(NCCCCn1cnc([N+](=O)[O-])n1)c1ccc2ccccc2n1,–,0.132 µM,4 µM,13.4 µM,–,–,–,> 10 µM,11.8,691,91.5 µM,Active
Nc1nc(N)nc(Nc2ccc([As]3SCC(CO)S3)cc2)n1 (stereo not given) [MELARSOPROL],0.0034 µM,–,–,–,1,0.0034 µM,–,–,–,–,–,–
O=C(NCCCn1cnc([N+](=O)[O-])n1)c1cccc(C(F)(F)F)c1,–,0.353 µM,3.76 µM,37.3 µM,–,–,–,> 10 µM,4.4,> 826,> 292 µM,–
O=[N+]([O-])c1ncn(CCCNS(=O)(=O)c2ccc(-c3ccccc3)cc2)n1,0.07 µM,0.028 µM,1.05 µM,7.54 µM,6,0.44 µM,–,0.5 µM,55.8,1760,50 µM,–
O=[N+]([O-])c1ncn(CCCNS(=O)(=O)c2cccc3cccnc23)n1,–,0.4 µM,6.52 µM,32.9 µM,–,–,–,> 10 µM,3.9,519,208 µM,–
O=C(NCCCn1cnc([N+](=O)[O-])n1)Nc1cc(C(F)(F)F)cc(C(F)(F)F)c1,0.18 µM,0.734 µM,6.03 µM,11.4 µM,5,0.81 µM,4,1 µM,2.1,33,24.2 µM,–
Cc1ccc(S(=O)(=O)NCCCn2cnc([N+](=O)[O-])n2)cc1,0.24 µM,0.412 µM,2.54 µM,38.1 µM,23,5.63 µM,> 121,4 µM,3.8,> 747,> 308 µM,–
Cn1ccnc1S(=O)(=O)NCCCn1cnc([N+](=O)[O-])n1,–,20.6 µM,21.9 µM,223 µM,–,–,> 14.5,–,0.1,> 15,> 318 µM,–
O=C(Cn1ccnc1[N+](=O)[O-])NCc1ccccc1 [BENZNIDAZOLE],2.2 µM,1.56 µM,–,–,10,21.8 µM,–,–,–,–,–,–
O=C(Cn1cnc([N+](=O)[O-])n1)NCc1ccccc1,–,3.38 µM,9.96 µM,28.1 µM,–,–,–,> 10 µM,0.5,102,345 µM,Active
O=[N+]([O-])c1ncn(CCCCNS(=O)(=O)c2ccc(C(F)(F)F)cc2)n1,–,0.71 µM,0.354 µM,7.79 µM,–,–,240,–,2.2,120,84.9 µM,–
O=C(NCCCn1ccnc1[N+](=O)[O-])c1ccc(C(F)(F)F)cc1,–,6.05 µM,21.4 µM,13.8 µM,–,–,–,–,0.3,29,177 µM,–
O=[N+]([O-])c1ncn(CCCNS(=O)(=O)Cc2ccccc2)n1,–,2.24 µM,6.49 µM,79.4 µM,–,–,> 47.4,–,0.7,> 138,> 308 µM,–
O=[N+]([O-])c1ncn(CCCNS(=O)(=O)c2cc(C(F)(F)F)cc(C(F)(F)F)c2)n1,–,0.322 µM,11.3 µM,20.7 µM,–,–,9.6,6.6 µM,4.9,338,109 µM,–
O=C(NCCCn1ccnc1[N+](=O)[O-])c1ccc(OC(F)(F)F)cc1,–,3.71 µM,46.6 µM,36 µM,–,–,–,–,0.4,74,274 µM,–
CC1CS(=O)(=O)CCN1/N=C/c1ccc([N+](=O)[O-])o1 (stereo not given) [NIFURTIMOX],–,–,–,–,13,–,–,–,–,–,–,Active
O=C(NCCn1cnc([N+](=O)[O-])n1)c1ccc(OC(F)(F)F)cc1,–,0.73 µM,1.99 µM,29.2 µM,–,–,> 131,–,2.1,> 357,> 261 µM,–
O=[N+]([O-])c1ncn(CCNS(=O)(=O)c2ccc(C(F)(F)F)cc2)n1,–,0.803 µM,2.79 µM,32.4 µM,–,–,–,> 10 µM,1.9,248,200 µM,Active
Cn1ccnc1S(=O)(=O)NCCn1cnc([N+](=O)[O-])n1,–,83.4 µM,35.9 µM,> 332 µM,–,–,> 9.3,–,0,> 4,> 332 µM,–
O=[N+]([O-])c1ncn(CCNS(=O)(=O)c2cc(C(F)(F)F)cc(C(F)(F)F)c2)n1,–,1.68 µM,36.7 µM,33.3 µM,–,–,3,7.9 µM,0.9,66.2,111 µM,–
O=C(NCCCn1cnc([N+](=O)[O-])n1)c1ccc(C(F)(F)F)nc1,–,3.46 µM,3.55 µM,96.5 µM,–,–,–,7.9 µM,0.5,> 84,> 291 µM,–
O=[N+]([O-])c1ncn(CCCNS(=O)(=O)c2cc(C(F)(F)F)ccc2C(F)(F)F)n1,–,0.644 µM,10.3 µM,46.1 µM,–,–,–,> 10 µM,2.4,178,115 µM,–
O=[N+]([O-])c1ncn(CCNS(=O)(=O)Cc2ccccc2)n1,–,6.46 µM,8.39 µM,113 µM,–,–,> 38.3,–,0.2,> 48,> 322 µM,–
O=C(NCCCn1cnc([N+](=O)[O-])n1)c1cnc2ccccc2n1,–,0.807 µM,34.9 µM,62.7 µM,–,–,–,> 10 µM,1.9,> 379,> 306 µM,–
